Laboratory results taken from ChEMBL document CHEMBL1156453, “Cellular characterization of a novel focal adhesion kinase inhibitor” (J Biol Chem, 2007).
Active and inactive are the calls of the source. No cut-off for these calls is given here.

How the values were obtained:
[1] = biological target: Dual specificity mitogen-activated protein kinase kinase 6 (Homo sapiens) (UniProt P52564); assay: Inhibition of MKK6 at 1 uM
[2] = biological target: Mitogen-activated protein kinase 8 (Homo sapiens) (UniProt P45983); assay: Inhibition of human JNK1alpha1 at 1 uM
[3] = biological target: Cyclin-dependent kinase 1/cyclin B1 (Homo sapiens, UniProt P06493); assay: Inhibition of human CDK1/cyclinB; type: protein-complex assay
[4] = biological target: Tyrosine-protein kinase Lck (Homo sapiens) (UniProt P06239); assay: Inhibition of LCK at 1 uM
[5] = biological target: Tyrosine-protein kinase BTK (Homo sapiens) (UniProt Q06187); assay: Inhibition of BTK at 1 uM
[6] = biological target: Tyrosine-protein kinase ABL1 (Homo sapiens) (UniProt P00519); assay: Inhibition of human Abl at 1 uM
[7] = biological target: Cyclin-dependent kinase 2 (Homo sapiens) (UniProt P24941); assay: Inhibition of human CDK2/cyclinA at 1 uM
[8] = biological target: Serine/threonine-protein kinase Chk1 (Homo sapiens) (UniProt O14757); assay: Inhibition of CHK1 at 1 uM
Summary of the method: (§1)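 Recombinant kinases were screened in a commercial profiling panel with the compound at a single concentration of 1 μM. The read-out is percent inhibition of each enzyme's kinase activity.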

[9] = Inhibition of MKK at 1 uM; summary of the method: as §1
[10] = biological target: Mitogen-activated protein kinase 1 (Homo sapiens) (UniProt P28482); assay: Inhibition of human MAPK1 at 1 uM; summary of the method: as §1
[11] = biological target: Protein kinase C alpha type (Homo sapiens) (UniProt P17252); assay: Inhibition of human PKCalpha at 1 uM
[12] = test system: PC-3; assay: Cell number in human PC3 cells at 1 uM after 3 days as % of control; conditions: PC-3, 72 h
[13] = biological target: Cyclin-dependent kinase 3 (Homo sapiens) (UniProt Q00526); assay: Inhibition of human CDK3/cyclinE at 1 uM
[14] = Inhibition of 10% serum-stimulated cell migration of rat REF52 cells at 1.0 uM pretreated for 30 mins measured after 6 hrs by transwell assay relative to control; type: functional
Summary of the method: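 Modified Boyden transwell, 8-μm pores. REF52 cells (1 × 10⁵) pretreated 30 min with inhibitor, which stayed in both chambers. Attractant was 10% FBS in the lower chamber, or membrane underside coated with 1.5 μg/ml fibronectin overnight at 4 °C under serum-free DMEM. Migration 6 h at 37 °C. Underside cells fixed, crystal-violet stained and counted in four fields. Triplicates normalized to untreated control; ANOVA then t-tests.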

[15] = test system: NIH3T3; assay: Inhibition of focal adhesion turnover in wounded mouse NIH3T3 cells expressing GFP-paxillin assessed as average adhesion life-time at 1 uM by TIRF microscopy; type: functional
[16] = biological target: Paxillin (Rattus norvegicus) (UniProt Q66H76); assay: Decrease in Paxillin Try31 phosphorylation in rat REF52 cells; type: cell-based
Summary of the method: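 REF52 cells exposed to 1 μm inhibitor for the indicated times, then lysed in CH buffer containing phosphatase and protease inhibitors. Whole-cell lysates resolved by SDS-PAGE and immunoblotted with anti-phospho-Tyr31 paxillin and anti-paxillin.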

[17] = test system: PC-3; assay: Induction of apoptosis in human PC3 cells attached in serum containing medium assessed as histone accumulation after 24 hrs by ELISA
[18] = organism: Homo sapiens; assay: Inhibition of human PKBalpha at 1 uM; summary of the method: as §1
[19] = test system: Fibroblast; assay: Inhibition of cell growth in […] fibroblast at 10 uM; type: functional, cell-based
[20] = biological target: Glycogen synthase kinase-3 beta (Homo sapiens, UniProt P49841); assay: Inhibition of human GSK3-beta at 1 uM; summary of the method: as §1
[21] = biological target: T1, Focal adhesion kinase 1 (Homo sapiens, UniProt Q05397); assay: Inhibition of FAK Tyr397 phosphorylation in human A431 cells by ELISA
[22] = organism: Homo sapiens; assay: Inhibition of human CDK5/p35 at 1 uM; summary of the method: as §1
[23] = biological target: Mast/stem cell growth factor receptor Kit (Homo sapiens) (UniProt P10721); assay: Inhibition of c-kit at 1 uM
[24] = test system: NIH3T3; assay: Inhibition of focal adhesion turnover in wounded mouse NIH3T3 cells expressing GFP-paxillin assessed as average adhesion life-time at 10 uM by TIRF microscopy; type: functional
[25] = test system: NIH3T3; assay: Inhibition of focal adhesion turnover in wounded mouse NIH3T3 cells expressing GFP-paxillin assessed as decrease in rate of disassembly by TIRF microscopy; type: functional, cell-based
[26] = biological target: Platelet-derived growth factor receptor beta (Homo sapiens) (UniProt P09619); assay: Inhibition of PDGFRbeta at 1 uM
[27] = Cell number in rat REF52 cells at 1 uM after 3 days as % of control; conditions: REF52, 72 h
[28] = biological target: Cyclin-dependent kinase 7 (Homo sapiens, UniProt P50613); assay: Inhibition of human CDK7/cyclinH/MAT1 at 1 uM; summary of the method: as §1
[29] = biological target: Paxillin (Rattus norvegicus) (UniProt Q66H76); assay: Induction of paxillin organization loss in focal adhesion in rat REF52 cells at 3 uM after 1 hr by immunostaining; type: cell-based
Summary of the method: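 REF52 cells held in suspension 30 min to 1 h without serum with inhibitor, then plated on 5 μg/ml fibronectin-coated coverslips for 60 min with inhibitor still present. Cells fixed in 4% paraformaldehyde, permeabilized with Triton X-100 and immunostained for paxillin and phospho-FAK Tyr397. Imaged by fluorescence microscopy, 60× objective.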

[30] = biological target: Phosphatidylinositol 4,5-bisphosphate 3-kinase catalytic subunit gamma isoform (Homo sapiens) (UniProt P48736); assay: Inhibition of human PI3-Kgamma at 1 uM
[31] = biological target: RAC-alpha serine/threonine-protein kinase (Homo sapiens) (UniProt P31749); assay: Inhibition of AKT at 1 uM
[32] = biological target: Protein-tyrosine kinase 2-beta (Homo sapiens, UniProt Q14289); assay: Inhibition of Pyk2
Summary of the method: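 Recombinant Pyk2 was run in parallel with the FAK kinase assay. That assay measures phosphorylation of a poly(Glu/Tyr) (4:1) substrate in an ELISA read with anti-phosphotyrosine (PY20) and an HRP secondary. Compounds were serially diluted at ½-log steps from a 1 μm top concentration, each concentration was run in triplicate, and IC50 was fitted by the Hill slope model.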

[33] = biological target: T1, Focal adhesion kinase 1; assay: Inhibition of FAK Tyr397 phosphorylation in human FG cells after 60 mins by Western blot analysis
[34] = test system: PC-3; assay: Cell number in human PC3 cells at 10 uM after 3 days as % of control; conditions: PC-3, 72 h
[35] = test system: REF52; assay: Induction of apoptosis in attached rat REF52 cells assessed as histone accumulation after 24 hrs by ELISA; type: functional, cell-based
Summary of the method: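 Attached cells in serum-containing medium treated with inhibitor at the indicated concentrations, 24 h for REF52 and PC3, 16 h for MDCK, then lysed. Free histones in lysates measured by cell death detection ELISA, in duplicate. Untreated adherent cells were the negative control. Cells suspended 16–24 h in serum-free medium were the positive control. One of three experiments shown.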

Chain of Paxillin (Rattus norvegicus) (Q66H76 whole entry): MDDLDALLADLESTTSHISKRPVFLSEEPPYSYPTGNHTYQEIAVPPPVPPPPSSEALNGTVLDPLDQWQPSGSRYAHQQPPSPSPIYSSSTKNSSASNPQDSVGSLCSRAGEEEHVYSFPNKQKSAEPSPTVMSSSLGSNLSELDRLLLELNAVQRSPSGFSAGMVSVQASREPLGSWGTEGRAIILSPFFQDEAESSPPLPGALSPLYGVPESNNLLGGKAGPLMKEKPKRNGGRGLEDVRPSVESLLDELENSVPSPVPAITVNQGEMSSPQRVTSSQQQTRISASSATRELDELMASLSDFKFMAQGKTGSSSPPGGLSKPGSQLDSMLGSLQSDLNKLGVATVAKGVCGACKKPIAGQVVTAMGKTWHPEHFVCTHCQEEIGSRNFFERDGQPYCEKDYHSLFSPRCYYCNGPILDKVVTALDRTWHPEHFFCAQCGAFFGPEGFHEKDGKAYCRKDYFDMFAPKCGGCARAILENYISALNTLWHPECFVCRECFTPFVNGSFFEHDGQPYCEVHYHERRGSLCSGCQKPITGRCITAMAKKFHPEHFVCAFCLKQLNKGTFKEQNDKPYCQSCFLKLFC
T1 sequence (Q05397 whole entry): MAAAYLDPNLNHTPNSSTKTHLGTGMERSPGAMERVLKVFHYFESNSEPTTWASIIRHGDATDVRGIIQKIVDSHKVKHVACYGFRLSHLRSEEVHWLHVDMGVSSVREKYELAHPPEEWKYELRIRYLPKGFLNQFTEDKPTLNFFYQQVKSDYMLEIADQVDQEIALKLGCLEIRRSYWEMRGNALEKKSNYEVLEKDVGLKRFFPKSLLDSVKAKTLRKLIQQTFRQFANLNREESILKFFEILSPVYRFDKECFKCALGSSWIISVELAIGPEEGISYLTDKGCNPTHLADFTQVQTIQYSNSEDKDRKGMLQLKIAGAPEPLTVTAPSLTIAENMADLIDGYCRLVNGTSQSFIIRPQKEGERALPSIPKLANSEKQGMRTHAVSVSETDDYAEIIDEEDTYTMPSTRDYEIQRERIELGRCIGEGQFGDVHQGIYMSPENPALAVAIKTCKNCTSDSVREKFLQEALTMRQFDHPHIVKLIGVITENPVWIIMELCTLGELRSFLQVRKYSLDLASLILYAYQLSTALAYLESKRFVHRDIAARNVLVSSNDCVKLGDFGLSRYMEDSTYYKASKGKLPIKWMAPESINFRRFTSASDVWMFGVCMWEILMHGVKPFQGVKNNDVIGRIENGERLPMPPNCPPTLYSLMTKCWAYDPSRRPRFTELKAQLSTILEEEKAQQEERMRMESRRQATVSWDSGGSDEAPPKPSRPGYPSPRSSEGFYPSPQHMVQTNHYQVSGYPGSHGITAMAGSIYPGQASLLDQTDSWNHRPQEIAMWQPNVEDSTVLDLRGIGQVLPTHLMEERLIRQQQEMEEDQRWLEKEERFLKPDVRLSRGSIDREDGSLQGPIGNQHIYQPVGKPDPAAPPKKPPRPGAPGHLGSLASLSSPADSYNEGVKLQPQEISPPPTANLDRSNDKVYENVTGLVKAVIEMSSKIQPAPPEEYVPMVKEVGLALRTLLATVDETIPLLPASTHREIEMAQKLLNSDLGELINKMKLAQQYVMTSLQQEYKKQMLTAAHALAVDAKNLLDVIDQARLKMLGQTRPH
Chain of Mitogen-activated protein kinase 1 (Homo sapiens) (P28482 whole entry): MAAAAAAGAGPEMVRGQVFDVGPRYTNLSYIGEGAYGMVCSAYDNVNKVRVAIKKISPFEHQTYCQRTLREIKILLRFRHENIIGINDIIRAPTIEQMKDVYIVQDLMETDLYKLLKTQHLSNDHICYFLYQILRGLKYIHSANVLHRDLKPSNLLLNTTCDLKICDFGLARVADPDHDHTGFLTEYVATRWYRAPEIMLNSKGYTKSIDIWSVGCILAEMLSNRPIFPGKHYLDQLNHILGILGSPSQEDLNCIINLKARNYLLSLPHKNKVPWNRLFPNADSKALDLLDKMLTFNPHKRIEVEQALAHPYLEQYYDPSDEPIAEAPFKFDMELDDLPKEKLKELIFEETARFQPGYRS
Chain of Protein-tyrosine kinase 2-beta (Q14289 whole entry): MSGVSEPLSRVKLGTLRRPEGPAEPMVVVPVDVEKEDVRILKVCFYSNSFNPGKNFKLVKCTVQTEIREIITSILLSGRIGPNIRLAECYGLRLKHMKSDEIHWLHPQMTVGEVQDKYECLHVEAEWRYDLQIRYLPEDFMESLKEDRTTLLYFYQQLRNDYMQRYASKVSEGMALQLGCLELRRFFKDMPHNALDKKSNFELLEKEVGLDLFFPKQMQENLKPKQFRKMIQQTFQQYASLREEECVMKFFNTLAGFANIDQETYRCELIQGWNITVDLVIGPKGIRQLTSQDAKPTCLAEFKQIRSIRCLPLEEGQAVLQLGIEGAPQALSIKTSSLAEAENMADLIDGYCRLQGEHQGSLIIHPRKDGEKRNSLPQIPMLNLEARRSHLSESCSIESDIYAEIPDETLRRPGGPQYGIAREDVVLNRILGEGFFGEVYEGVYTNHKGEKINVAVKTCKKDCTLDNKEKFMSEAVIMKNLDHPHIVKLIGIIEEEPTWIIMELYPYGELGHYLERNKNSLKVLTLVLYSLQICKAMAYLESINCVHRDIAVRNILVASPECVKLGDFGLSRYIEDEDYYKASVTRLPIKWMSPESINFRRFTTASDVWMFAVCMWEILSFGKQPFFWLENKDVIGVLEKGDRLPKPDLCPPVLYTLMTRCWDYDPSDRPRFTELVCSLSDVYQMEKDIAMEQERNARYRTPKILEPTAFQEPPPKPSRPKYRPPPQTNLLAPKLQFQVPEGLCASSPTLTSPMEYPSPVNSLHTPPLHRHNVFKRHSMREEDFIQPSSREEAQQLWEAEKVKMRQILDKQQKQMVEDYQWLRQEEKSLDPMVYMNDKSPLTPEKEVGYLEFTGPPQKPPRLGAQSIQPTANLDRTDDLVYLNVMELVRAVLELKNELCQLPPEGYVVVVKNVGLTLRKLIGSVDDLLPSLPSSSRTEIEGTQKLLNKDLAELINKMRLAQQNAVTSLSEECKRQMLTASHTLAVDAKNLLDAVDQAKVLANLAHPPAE
Chain of Glycogen synthase kinase-3 beta (P49841 whole entry, looked up): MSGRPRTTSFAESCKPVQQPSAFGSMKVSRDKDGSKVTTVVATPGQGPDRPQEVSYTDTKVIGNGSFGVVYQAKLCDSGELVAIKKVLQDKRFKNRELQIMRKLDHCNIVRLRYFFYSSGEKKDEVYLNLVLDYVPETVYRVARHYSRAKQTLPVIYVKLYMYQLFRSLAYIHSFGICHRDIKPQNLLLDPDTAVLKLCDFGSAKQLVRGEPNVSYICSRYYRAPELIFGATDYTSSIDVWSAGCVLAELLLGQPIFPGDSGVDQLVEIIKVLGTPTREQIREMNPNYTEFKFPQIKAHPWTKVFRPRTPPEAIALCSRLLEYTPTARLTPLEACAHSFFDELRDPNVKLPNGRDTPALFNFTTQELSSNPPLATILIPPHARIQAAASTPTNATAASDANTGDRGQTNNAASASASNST
Chain of Cyclin-dependent kinase 3 (Homo sapiens) (Q00526 whole entry, looked up): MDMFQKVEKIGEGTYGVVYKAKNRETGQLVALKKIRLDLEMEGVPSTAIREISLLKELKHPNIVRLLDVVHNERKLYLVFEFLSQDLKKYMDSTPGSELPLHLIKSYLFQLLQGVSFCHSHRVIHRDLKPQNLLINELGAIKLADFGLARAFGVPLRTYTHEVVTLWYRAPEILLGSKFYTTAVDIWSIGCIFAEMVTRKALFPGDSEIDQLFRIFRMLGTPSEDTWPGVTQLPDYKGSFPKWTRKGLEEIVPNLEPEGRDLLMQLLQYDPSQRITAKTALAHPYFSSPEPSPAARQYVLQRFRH
Chain of Dual specificity mitogen-activated protein kinase kinase 6 (Homo sapiens) (P52564 whole entry): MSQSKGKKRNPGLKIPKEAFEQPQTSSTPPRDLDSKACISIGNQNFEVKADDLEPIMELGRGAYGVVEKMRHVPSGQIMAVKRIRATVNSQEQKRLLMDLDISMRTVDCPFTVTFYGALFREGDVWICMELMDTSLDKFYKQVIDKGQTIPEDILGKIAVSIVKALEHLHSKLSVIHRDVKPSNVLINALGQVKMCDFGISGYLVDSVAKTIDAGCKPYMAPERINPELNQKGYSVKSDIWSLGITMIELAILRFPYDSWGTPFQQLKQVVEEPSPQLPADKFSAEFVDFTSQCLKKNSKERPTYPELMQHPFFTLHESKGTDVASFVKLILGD
Chain of Mitogen-activated protein kinase 8 (Homo sapiens) (P45983 whole entry): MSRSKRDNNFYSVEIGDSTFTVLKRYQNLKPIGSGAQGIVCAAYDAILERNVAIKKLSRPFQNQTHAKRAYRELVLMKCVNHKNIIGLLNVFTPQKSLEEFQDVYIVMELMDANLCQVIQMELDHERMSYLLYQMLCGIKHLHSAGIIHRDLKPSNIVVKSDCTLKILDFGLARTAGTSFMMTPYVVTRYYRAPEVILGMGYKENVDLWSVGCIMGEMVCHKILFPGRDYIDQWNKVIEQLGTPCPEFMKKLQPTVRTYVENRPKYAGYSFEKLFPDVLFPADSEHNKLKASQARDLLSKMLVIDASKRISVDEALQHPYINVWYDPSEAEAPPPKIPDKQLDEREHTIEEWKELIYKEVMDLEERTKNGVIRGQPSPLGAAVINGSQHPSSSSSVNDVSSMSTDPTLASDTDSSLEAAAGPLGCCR
Chain of Tyrosine-protein kinase Lck (Homo sapiens) (P06239 2-509 limits assumed): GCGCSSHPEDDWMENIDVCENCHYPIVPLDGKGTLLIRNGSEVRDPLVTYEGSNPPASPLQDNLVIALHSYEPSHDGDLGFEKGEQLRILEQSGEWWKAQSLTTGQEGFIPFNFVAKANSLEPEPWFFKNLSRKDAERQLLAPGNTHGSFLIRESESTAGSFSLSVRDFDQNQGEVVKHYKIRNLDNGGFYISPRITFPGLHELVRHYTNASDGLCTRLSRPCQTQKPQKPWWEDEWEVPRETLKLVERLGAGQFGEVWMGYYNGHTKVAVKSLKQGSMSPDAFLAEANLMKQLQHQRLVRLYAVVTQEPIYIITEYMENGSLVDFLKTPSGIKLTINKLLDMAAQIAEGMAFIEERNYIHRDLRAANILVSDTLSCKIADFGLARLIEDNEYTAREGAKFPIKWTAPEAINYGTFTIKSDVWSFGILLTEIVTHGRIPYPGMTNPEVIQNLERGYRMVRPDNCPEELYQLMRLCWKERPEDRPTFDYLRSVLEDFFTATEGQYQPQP

Question: For `CS(=O)(=O)c1cccc(CNc2nc(Nc3ccc4c(c3)CCC(=O)N4)ncc2C(F)(F)F)c1`, which inhibition [1] is on record?
Answer: 16%

Question: And the inhibition [2]?
Answer: 4%

Question: What about the IC50 [3] of the same compound?
Answer: 486 nM

Question: What about the inhibition [4] of the same compound?
Answer: 0%

Question: And the inhibition [5]?
Answer: 11%

Question: And the inhibition [6]?
Answer: 8%

Question: What about the inhibition [7] of the same compound?
Answer: 50%

Question: What about the inhibition [8] of the same compound?
Answer: 13%

Question: What about the inhibition [9] of the same compound?
Answer: 48%

Question: And the inhibition [10]?
Answer: 48%

Question: What about the inhibition [11] of the same compound?
Answer: 12%

Question: And the level, % of control at 1 µM [12]?
Answer: 109%

Question: And the inhibition [13]?
Answer: 44%

Question: And the Activity [14]?
Answer: 1

Question: And the Time [15]?
Answer: 33.1 min

Question: And the Activity [16]?
Answer: Dose-dependent effect

Question: And the Activity [17]?
Answer: inactive

Question: And the inhibition [18]?
Answer: 13%

Question: And the Activity [19]?
Answer: Active

Question: And the inhibition [20]?
Answer: 64%

Question: What about the IC50 [21] of the same compound?
Answer: 11 nM

Question: And the inhibition [22]?
Answer: 0%

Question: What about the inhibition [23] of the same compound?
Answer: 25%

Question: And the Time [24]?
Answer: 42 min

Question: And the Activity [25]?
Answer: Active

Question: What about the inhibition [26] of the same compound?
Answer: 2%

Question: What about the level, % of control at 1 µM [27] of the same compound?
Answer: 141%

Question: And the inhibition [28]?
Answer: 86%

Question: And the Activity [29]?
Answer: Active

Question: What about the inhibition [30] of the same compound?
Answer: 0%

Question: What about the inhibition [31] of the same compound?
Answer: 0%

Question: And the IC50 [32]?
Answer: > 1000 nM

Question: And the IC50 [33]?
Answer: 30 nM

Question: What about the level, % of control at 10 µM [34] of the same compound?
Answer: 17%

Question: What about the Activity [35] of the same compound?
Answer: inactive
